Measurements from ChEMBL document CHEMBL4706641, “Novel Carboline Fungal Histone Deacetylase (HDAC) Inhibitors for Combinational Treatment of Azole-Resistant Candidiasis” (J Med Chem, 2021).
≈ marks a conversion by molar mass, not a printed value. Calls of active or inactive are those of the source. The calls are words filed in the database; no cut-off is given here.

Legend:
Candida albicans [1] = experiment: Up-regulation of CDR2 mRNA expression in Candida albicans 0304103 at 32 ug/ml incubated for 24 hrs by RT-PCR analysis; format: functional; settings: dose 32.0 µg/ml
In short: (§1)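 C. albicans 0304103 (initial 1 × 10⁶ cells/mL) treated with DMSO, fluconazole 32 μg/mL, compound 32 μg/mL, or both in YEPD medium, 35 °C for 24 h. Total RNA extracted, reverse transcribed, real-time PCR for 40 cycles; fold change by 2^−ΔΔCt with ACT1 as internal control.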

Candida albicans [2] = experiment: Synergistic antifungal activity against Candida albicans 0304103 assessed as potentiation of fluconazole antifungal activity by measuring FICI incubated for 48 hrs in presence of fluconazole by checkerboard microdilution assay; format: functional
In short: (§2)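 Checkerboard broth microdilution per CLSI M27-A3 (modified), clinical Candida isolates. Exponential cells in RPMI 1640 (MOPS-buffered) at 10³ cells/mL; fluconazole 0.25–64 μg/mL crossed with test compound 2–64 μg/mL (final). 48 h at 35 °C; OD630 read with background subtracted. MIC80 = 80% growth inhibition; FICI ≤0.5 synergy, >4 antagonism.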

Candida albicans [3] = experiment: Induction of morphological changes in Candida albicans assessed as reduction in morphological conversion from yeast to hypha forms at 32 ug/ml incubated for 3 hrs by inverse fluorescence microscopy; format: functional, organism-based; settings: dose 32.0 µg/ml
In short: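 Exponential-phase C. albicans were suspended in Spider medium ([…], 2% NaHCO₃, […]) at 2 × 10⁶ cells/mL. Drugs were added alone or combined, with DMSO as control. After 3 h at 37 °C, cells were imaged by inverted fluorescence microscopy. Three independent experiments were run.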

Candida albicans [4] = experiment: microbe, parasite or virus in culture; format: functional, 0304103; settings: Candida albicans, 0304103; time 48 hrs; read-out: MIC80
Histone deacetylase 1 = Histone deacetylase 1 (Homo sapiens, UniProt Q13547); experiment: Inhibition of human HDAC1 pre-incubated for 5 mins before substrate addition and measured after 30 mins by fluorescence based assay
Candida albicans [5] = experiment: Antifungal activity against Candida albicans 4108 incubated for 48 hrs by microdilution assay; format: functional; in short: as §2
Candida albicans [6] = experiment: Inhibition of biofilm formation in Candida albicans 0304103 at 64 ug/ml incubated for 24 hrs in presence of fluconazole by XTT reduction assay; format: functional, organism-based; settings: dose 64.0 µg/ml
In short: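 C. albicans 0304103 at 1.0 × 10⁶ CFU/mL in RPMI 1640 allowed to adhere 90 min at 37 °C, washed with PBS, then fresh medium with fluconazole 2–32 μg/mL and/or compound 0.12–64 μg/mL added; 24 h at 37 °C. Biofilm metabolic activity by XTT reduction, OD490. Three independent experiments.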

[7] = biological target: T1, Protein deacetylase HDAC6 (Homo sapiens, UniProt Q9UBN7); experiment: Inhibition of human HDAC6 pre-incubated for 5 mins before substrate addition and measured after 30 mins by fluorescence based assay
T1 sequence (Q9UBN7 whole entry): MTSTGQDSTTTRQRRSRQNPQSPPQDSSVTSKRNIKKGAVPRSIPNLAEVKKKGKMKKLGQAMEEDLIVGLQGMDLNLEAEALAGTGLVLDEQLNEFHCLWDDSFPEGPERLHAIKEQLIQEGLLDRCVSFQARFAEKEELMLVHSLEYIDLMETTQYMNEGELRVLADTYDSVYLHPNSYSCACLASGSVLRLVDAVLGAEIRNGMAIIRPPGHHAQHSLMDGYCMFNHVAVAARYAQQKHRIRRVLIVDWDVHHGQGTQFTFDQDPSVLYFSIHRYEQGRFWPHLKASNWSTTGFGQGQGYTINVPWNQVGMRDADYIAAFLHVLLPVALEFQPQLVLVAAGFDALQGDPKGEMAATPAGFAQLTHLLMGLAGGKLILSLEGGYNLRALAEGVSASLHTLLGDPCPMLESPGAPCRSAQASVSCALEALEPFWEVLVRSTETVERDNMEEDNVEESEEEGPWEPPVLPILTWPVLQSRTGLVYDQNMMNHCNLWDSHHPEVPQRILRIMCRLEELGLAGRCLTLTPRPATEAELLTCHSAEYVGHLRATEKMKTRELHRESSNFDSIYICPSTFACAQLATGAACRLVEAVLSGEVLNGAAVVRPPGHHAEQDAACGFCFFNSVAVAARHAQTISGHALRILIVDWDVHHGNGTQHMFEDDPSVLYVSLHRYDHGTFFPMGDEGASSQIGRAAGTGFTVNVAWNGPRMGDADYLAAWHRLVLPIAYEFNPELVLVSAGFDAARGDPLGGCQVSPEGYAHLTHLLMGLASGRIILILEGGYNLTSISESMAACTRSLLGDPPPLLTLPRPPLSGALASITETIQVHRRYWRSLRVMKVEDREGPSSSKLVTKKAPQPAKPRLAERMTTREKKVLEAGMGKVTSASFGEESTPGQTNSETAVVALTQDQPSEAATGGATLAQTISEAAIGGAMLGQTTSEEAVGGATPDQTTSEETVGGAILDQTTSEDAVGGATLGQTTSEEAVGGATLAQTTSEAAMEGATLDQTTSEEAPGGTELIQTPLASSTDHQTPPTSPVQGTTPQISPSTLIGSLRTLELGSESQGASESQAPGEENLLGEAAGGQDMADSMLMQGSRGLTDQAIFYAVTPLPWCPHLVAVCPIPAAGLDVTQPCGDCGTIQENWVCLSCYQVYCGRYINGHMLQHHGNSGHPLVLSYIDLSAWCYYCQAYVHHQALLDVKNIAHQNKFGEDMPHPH

Candida albicans [8] = experiment: Synergistic antifungal activity against Candida albicans 4108 assessed as fluconazole MIC incubated for 48 hrs in presence of fluconazole by microdilution assay (reference value: fluconazole alone MIC = >[…] ug/ml); format: functional
Pichia kudriavzevii = experiment: Antifungal activity against Candida krusei 10153 incubated for 48 hrs by microdilution assay; format: functional; in short: as §2
Cryptococcus neoformans [9] = experiment: Synergistic antifungal activity against Cryptococcus neoformans assessed as potentiation of ITC antifungal activity by measuring ITC incubated for 48 hrs in presence of fluconazole by checkerboard microdilution assay; format: functional, organism-based
Candida albicans [10] = experiment: Down regulation of CDR2 mRNA expression in Candida albicans 0304103 at 32 ug/ml incubated for 24 hrs in presence of 32 ug/ml fluconazole by RT-PCR analysis; format: functional; settings: dose 32.0 µg/ml; in short: as §1
Candida albicans [11] = experiment: Induction of morphological changes in Candida albicans assessed as reduction in morphological conversion from yeast to hypha forms at 32 ug/ml incubated for 3 hrs in presence of 32 ug/ml fluconazole by inverse fluorescence microscopy; format: functional, organism-based; settings: dose 32.0 µg/ml
In short: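 Exponential C. albicans at 2 × 10⁶ cells/mL in Spider medium (hypha-inducing), drugs alone or combined, DMSO control; 3 h at 37 °C, then observed and photographed by inverted fluorescence microscopy. Three independent experiments.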

Cryptococcus neoformans [12] = experiment: Synergistic antifungal activity against Cryptococcus neoformans assessed as potentiation of VRC antifungal activity by measuring VRC incubated for 48 hrs in presence of fluconazole by checkerboard microdilution assay; format: functional, organism-based
Candida albicans [13] = experiment: Synergistic antifungal activity against Candida albicans 0304103 at 32 ug/ml incubated for 48 hrs in presence of 32 ug/ml fluconazole by microdilution assay; format: functional, organism-based; settings: dose 32.0 µg/ml
Candida albicans [14] = experiment: Synergistic antifungal activity against Candida albicans 10061 incubated for 48 hrs in presence of fluconazole by microdilution assay; format: functional; in short: as §2

Histone deacetylase 1, sequence (Q13547 whole entry): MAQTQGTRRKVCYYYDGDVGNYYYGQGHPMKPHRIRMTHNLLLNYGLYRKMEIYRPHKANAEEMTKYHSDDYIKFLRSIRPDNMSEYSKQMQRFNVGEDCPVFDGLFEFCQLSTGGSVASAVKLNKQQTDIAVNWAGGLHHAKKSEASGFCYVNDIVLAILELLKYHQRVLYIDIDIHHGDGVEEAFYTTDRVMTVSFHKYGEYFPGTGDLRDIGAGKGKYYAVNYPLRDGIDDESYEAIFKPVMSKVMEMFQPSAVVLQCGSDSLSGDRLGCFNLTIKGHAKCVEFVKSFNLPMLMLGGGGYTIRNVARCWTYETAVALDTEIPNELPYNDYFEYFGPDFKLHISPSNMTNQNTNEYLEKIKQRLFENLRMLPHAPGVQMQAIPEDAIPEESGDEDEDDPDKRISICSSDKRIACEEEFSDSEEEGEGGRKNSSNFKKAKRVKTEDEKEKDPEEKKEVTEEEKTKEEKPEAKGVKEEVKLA

SMILES: O=C(Cc1ccc(OCCCn2c3c(c4cccc(Cl)c42)CCNC3)cc1)NO
- Activity (Candida albicans [1]): Active
- fractional inhibitory concentration index (FICI) (Candida albicans [2]): 0.035
- Activity (Candida albicans [3]): inactive
- MIC80 (Candida albicans [4]): 0.25 µg/mL (≈ 0.604 µM)
- IC50 (Histone deacetylase 1): 2230 nM
- MIC80 (Candida albicans [5]): 64 µg/mL (≈ 155 µM)
- inhibition (Candida albicans [6]): Active
- IC50 [7]: 459 nM
- MIC80 (Candida albicans [8]): 0.25 µg/mL
- MIC80 (Pichia kudriavzevii): 64 µg/mL (≈ 155 µM)
- Activity (Cryptococcus neoformans [9]): inactive
- Activity (Candida albicans [10]): Active
- Activity (Candida albicans [11]): Active
- Activity (Cryptococcus neoformans [12]): inactive
- Activity (Candida albicans [13]): Active
- MIC80 (Candida albicans [14]): 2 µg/mL
